The record followed here is ChEMBL document CHEMBL3286366, “Identification of malic enzyme mutants depending on 1,2,3-triazole moiety-containing nicotinamide adenine dinucleotide analogs” (Bioorg Med Chem Lett, 2014).

The test system of series [1] is Escherichia coli K-12. Description: Activity of purified recombinant Escherichia coli K-12 malic enzyme L310K/L404S mutant at 0.2 mM by Lineweaver-Burk plot method in presence of L-malate MnCl2.
Series [2] relates to Escherichia coli K-12. Description: Ratio of Kcat to Km for purified recombinant Escherichia coli K-12 malic enzyme L310K/L404S mutant at 0.2 mM by Lineweaver-Burk plot method in presence of L-malate MnCl2.
For series [3], the system named is Escherichia coli K-12. Description: Activity of purified recombinant Escherichia coli K-12 malic enzyme L310K/L404S mutant at 0.2 mM by UV-vis spectrophotometry in presence of L-malate MnCl2. An outline of the steps: (§1)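 Screening of malic enzyme mutants with 1,2,3-triazole-containing NAD analogs as cofactor. Each analog was present at 0.2 mM, and the read-out was specific activity.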

Series [4] concerns Escherichia coli K-12. Put plainly: Activity of purified recombinant Escherichia coli K-12 malic enzyme L310K/Q401R mutant at 0.2 mM by UV-vis spectrophotometry in presence of L-malate MnCl2. Summed up:
as §1

In series [5] the test system is Escherichia coli K-12. Put plainly: Activity of purified recombinant Escherichia coli K-12 malic enzyme L310R/Q401I mutant at 0.2 mM by UV-vis spectrophotometry in presence of L-malate MnCl2. An outline of the steps: as §1
In series [6] the test system is Escherichia coli K-12. Put plainly: Activity of purified recombinant Escherichia coli K-12 malic enzyme L310R/Q401S mutant at 0.2 mM by UV-vis spectrophotometry in presence of L-malate MnCl2. An outline of the steps: as §1
Series [7] concerns Escherichia coli K-12. Description: Activity of purified recombinant Escherichia coli K-12 malic enzyme L310R/L404N mutant at 0.2 mM by UV-vis spectrophotometry in presence of L-malate MnCl2. An outline of the steps:
as §1

Series [8] deals with Escherichia coli K-12. Put plainly: Activity of purified recombinant Escherichia coli K-12 malic enzyme L310R/L404C mutant at 0.2 mM by UV-vis spectrophotometry in presence of L-malate MnCl2. An outline of the steps: as §1
The subject of series [9] is Escherichia coli K-12. Put plainly: Activity of purified recombinant Escherichia coli K-12 malic enzyme L310R/Q401N mutant at 0.2 mM by UV-vis spectrophotometry in presence of L-malate MnCl2. Summed up: as §1
Series [10] relates to Escherichia coli K-12. Description: Activity of purified recombinant Escherichia coli K-12 malic enzyme L310R/Q401V mutant at 0.2 mM by UV-vis spectrophotometry in presence of L-malate MnCl2. Summed up:
as §1

Compound in series [11]: Cc1ccccc1-c1cn([C@H]2O[C@@H](COP(=O)(O)OP(=O)([O-])OC[C@H]3O[C@@H]([n+]4cccc(C(N)=O)c4)[C@H](O)[C@@H]3O)[C@H](O)[C@@H]2O)nn1
Description: (§2) Activity of purified recombinant Escherichia coli K-12 malic enzyme at 0.2 mM by Lineweaver-Burk plot method in presence of L-malate MnCl2.

Compound in series [12]: NC(=O)c1ccc[n+]([C@@H]2O[C@H](COP(=O)([O-])OP(=O)(O)OC[C@@H]3O[C@H](n4cc(-c5cccc6ccccc56)nn4)[C@@H](O)[C@H]3O)[C@@H](O)[C@H]2O)c1
The series is described as §2.

Compound in series [13]: NC(=O)c1ccc[n+]([C@@H]2O[C@H](COP(=O)([O-])OP(=O)(O)OC[C@@H]3O[C@H](n4cc(-c5ccccc5)nn4)[C@@H](O)[C@H]3O)[C@@H](O)[C@H]2O)c1
The description is as §2.

Compound in series [14]: NC(=O)c1ccc[n+]([C@@H]2O[C@H](COP(=O)([O-])OP(=O)(O)OC[C@@H]3O[C@H](n4cnc5c(N)ncnc54)[C@@H](O)[C@H]3O)[C@@H](O)[C@H]2O)c1
The series is described as §2.

Compound in series [15]: Cc1ccccc1-c1cn([C@H]2O[C@@H](COP(=O)(O)OP(=O)([O-])OC[C@H]3O[C@@H]([n+]4cccc(C(N)=O)c4)[C@H](O)[C@@H]3O)[C@H](O)[C@@H]2O)nn1
Put plainly: (§3) Ratio of Kcat to Km for purified recombinant Escherichia coli K-12 malic enzyme at 0.2 mM by Lineweaver-Burk plot method in presence of L-malate MnCl2.

Compound in series [16]: NC(=O)c1ccc[n+]([C@@H]2O[C@H](COP(=O)([O-])OP(=O)(O)OC[C@@H]3O[C@H](n4cc(-c5cccc6ccccc56)nn4)[C@@H](O)[C@H]3O)[C@@H](O)[C@H]2O)c1
The description is as §3.

Compound in series [17]: NC(=O)c1ccc[n+]([C@@H]2O[C@H](COP(=O)([O-])OP(=O)(O)OC[C@@H]3O[C@H](n4cc(-c5ccccc5)nn4)[C@@H](O)[C@H]3O)[C@@H](O)[C@H]2O)c1
Described as §3.

Compound in series [18]: NC(=O)c1ccc[n+]([C@@H]2O[C@H](COP(=O)([O-])OP(=O)(O)OC[C@@H]3O[C@H](n4cnc5c(N)ncnc54)[C@@H](O)[C@H]3O)[C@@H](O)[C@H]2O)c1
The series is described as §3.

As for `NC(=O)c1ccc[n+]([C@@H]2O[C@H](COP(=O)([O-])OP(=O)(O)OC[C@@H]3O[C@H](n4cc(-c5ccccc5)nn4)[C@@H](O)[C@H]3O)[C@@H](O)[C@H]2O)c1`, in [1], the Michaelis constant (Km) (usually the substrate concentration at which the rate is half of its maximum) worked out at 2500 µM and the catalytic constant (kcat) (in general, the maximal rate divided by the concentration of active sites) amounted to 16.4 s⁻¹. Also, in series [2], the kcat/Km – broadly, the turnover number divided by the Michaelis constant – worked out at 6700 M⁻¹ s⁻¹.

With `NC(=O)c1ccc[n+]([C@@H]2O[C@H](COP(=O)([O-])OP(=O)(O)OC[C@@H]3O[C@H](n4cc(C(=O)O)nn4)[C@@H](O)[C@H]3O)[C@@H](O)[C@H]2O)c1`, the Activity in series [3] came out at 0.17 U/mg; in series [4] it was 2.1 U/mg.

Regarding `Cc1ccccc1-c1cn([C@H]2O[C@@H](COP(=O)(O)OP(=O)([O-])OC[C@H]3O[C@@H]([n+]4cccc(C(N)=O)c4)[C@H](O)[C@@H]3O)[C@H](O)[C@@H]2O)nn1`, in series [1], the Km came to 1100 µM and the kcat turned out to be 86.7 s⁻¹. Further, the kcat/Km in series [2] came out at 78800 M⁻¹ s⁻¹.

On to `COc1ccc(-c2cn([C@H]3O[C@@H](COP(=O)(O)OP(=O)([O-])OC[C@H]4O[C@@H]([n+]5cccc(C(N)=O)c5)[C@H](O)[C@@H]4O)[C@H](O)[C@@H]3O)nn2)cc1`, for which the Activity is 0.98 U/mg in series [5]; 0.43 U/mg in series [6]; 0.51 U/mg in series [7]; 1.6 U/mg in [3]; 0.51 U/mg in [8]; 4.3 U/mg in [4]. Also, the Activity in series [9] turned out to be 0.43 U/mg.

With `NC(=O)c1ccc[n+]([C@@H]2O[C@H](COP(=O)([O-])OP(=O)(O)OC[C@@H]3O[C@H](n4cc(-c5cccc6ccccc56)nn4)[C@@H](O)[C@H]3O)[C@@H](O)[C@H]2O)c1`, the Activity in series [7] is 0.47 U/mg; in series [3], 10.5 U/mg; in series [8], 0.36 U/mg; in series [4] it was 2.3 U/mg; in [10] it was 0.53 U/mg; in series [9], 0.32 U/mg. Besides, in series [1], the Michaelis constant (Km) came to 1000 µM. Besides, in series [1], the kcat came out at 68.6 s⁻¹. Moreover, the kcat/Km in series [2] is 68600 M⁻¹ s⁻¹.

`NC(=O)c1ccc[n+]([C@@H]2O[C@H](COP(=O)([O-])OP(=O)(O)OC[C@@H]3O[C@H](n4cnc5c(N)ncnc54)[C@@H](O)[C@H]3O)[C@@H](O)[C@H]2O)c1`: in [1], the Km was 4100 µM and the turnover number (kcat) stood at 33.7 s⁻¹. Further, in series [2], the specificity constant (kcat/Km) worked out at 8200 M⁻¹ s⁻¹.

B1: NAD-dependent malic enzyme (Escherichia coli (strain K12)), P26616 (protein)
chain: MEPKTKKQRSLYIPYAGPVLLEFPLLNKGSAFSMEERRNFNLLGLLPEVVETIEEQAERAWIQYQGFKTEIDKHIYLRNIQDTNETLFYRLVNNHLDEMMPVIYTPTVGAACERFSEIYRRSRGVFISYQNRHNMDDILQNVPNHNIKVIVVTDGERILGLGDQGIGGMGIPIGKLSLYTACGGISPAYTLPVVLDVGTNNQQLLNDPLYMGWRNPRITDDEYYEFVDEFIQAVKQRWPDVLLQFEDFAQKNAMPLLNRYRNEICSFNDDIQGTAAVTVGTLIAASRAAGGQLSEKKIVFLGAGSAGCGIAEMIISQTQREGLSEEAARQKVFMVDRFGLLTDKMPNLLPFQTKLVQKRENLSDWDTDSDVLSLLDVVRNVKPDILIGVSGQTGLFTEEIIREMHKHCPRPIVMPLSNPTSRVEATPQDIIAWTEGNALVATGSPFNPVVWKDKIYPIAQCNNAFIFPGIGLGVIASGASRITDEMLMSASETLAQYSPLVLNGEGMVLPELKDIQKVSRAIAFAVGKMAQQQGVAVKTSAEALQQAIDDNFWQAEYRDYRRTSI
For B1, the Michaelis constant (Km) in series [11] was determined as 1600 µM; in series [12], 1800 µM; in [13], 2900 µM; in [14], 280 µM. For the same molecule, the kcat in [11] turned out to be 10 s⁻¹; in series [12], 4.6 s⁻¹; in series [13] it was 7.5 s⁻¹; in [14] it was 103 s⁻¹. Further, the kcat/Km was 6300 M⁻¹ s⁻¹ in series [15], 2600 M⁻¹ s⁻¹ in series [16], 2600 M⁻¹ s⁻¹ in series [17] and 369000 M⁻¹ s⁻¹ in series [18].
